Sampled rows, rich in hits. Any-hit rate of the full collection: about 0.58%.
V1R ag counter – activates human V1a receptor in oxytocin agonist counter-screen; P37288; CHO-V1R cells, Fluo-8 calcium fluorescence, agonist mode; 0% DMSO, 100% 3 nM vasopressin; activation, % at 3 µM; 320,000 compounds, 0.25% hits; AID 2797;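 active means activation above the mean activation of all tested compounds plus 3 SD, per screening run, cut at about 20% in these data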;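 further: signal is peak over basal fluorescence ratio across a 100 second FLIPR read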
Target sequence (P37288 whole entry, looked up): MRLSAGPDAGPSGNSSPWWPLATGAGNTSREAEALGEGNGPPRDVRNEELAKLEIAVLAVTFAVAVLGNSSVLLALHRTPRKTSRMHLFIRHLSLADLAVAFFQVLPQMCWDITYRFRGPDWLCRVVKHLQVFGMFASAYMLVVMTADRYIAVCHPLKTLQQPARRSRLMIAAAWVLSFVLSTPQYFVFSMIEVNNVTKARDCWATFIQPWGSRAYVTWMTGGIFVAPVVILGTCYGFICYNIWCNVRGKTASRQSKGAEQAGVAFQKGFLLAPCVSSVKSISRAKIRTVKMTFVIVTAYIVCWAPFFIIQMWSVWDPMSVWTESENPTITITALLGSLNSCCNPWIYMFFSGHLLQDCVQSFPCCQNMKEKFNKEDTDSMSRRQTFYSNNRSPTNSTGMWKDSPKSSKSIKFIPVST
zfTRPN1 agonist – agonists of zebrafish TRPN1 channel | activation, % at 3 µM | 220,000 compounds, 0.18% hits | HEK293 zebrafish TRPN1-YFP, Fluo-8 calcium fluorescence; 100% = response to 87 µM carbachol;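 active means activation above its plate's cutoff, the mean activation of test wells on that plate plus 3 SD, cut at about 19% in these data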;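 further: 0% = DMSO alone and 100% = 87 µM carbachol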
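Material: zebrafish TRPN1-YFP in HEK293 cells. Doses: one dose of 3 µM, 0.3% DMSO. Incubation: dye 1 h 37 °C plus 30 min RT. Measured by: intracellular calcium fluorescence with Fluo-8.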
OXTR agonist – human OXTR agonism; AID 2435; 320,000 compounds, 0.32% hits; activation, % at 3 µM; P30559; CHO-OTR cells, Fluo-8 calcium fluorescence; normalized: DMSO 0%, oxytocin 100%;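 active means activation above the mean of all tested compounds plus 3 SD, cutoff set per screening run, cut at about 20% in these data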;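 further: peak over basal fluorescence ratio from a 100 s FLIPR kinetic read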
OXTR potentiate – potentiators of human oxytocin receptor | P30559 | CHO-OTR cells, Fluo-8 calcium fluorescence, potentiator mode; 0% = oxytocin EC15, 100% = EC100 | activation, % at 3 µM | 320,000 compounds, 0.061% hits | AID 2445;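 active means activation above that plate's cutoff, the mean activation of tested compounds plus 3 SD, cut at about 6.6% in these data, passing the limit was not always enough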;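 further: 100% uses oxytocin at 75 nM as the full agonist control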
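Material: human OTR in CHO cells. Compound: 3.0 µM, one dose. Timing: compound 6 min at room temperature before oxytocin, 100 s read. Evaluation: % activation of max/min ratio relative to oxytocin controls. Replication: single well per compound, singlicate. Signal: Fluo-8 calcium dye fluorescence.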
TRPML3 agonist – human mucolipin-3 channel agonism. AID 1448. Q8TDD5. HEK293 TRPML3-YFP, Fluo-8 calcium fluorescence; 100% = the carbachol control signal. activation, % at 3 µM. 220,000 compounds, 0.29% hits;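 active means activation above its plate's cutoff, the mean activation of the plate's test wells plus 3 SD, cut at about 12% in these data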;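 further: 0% = DMSO only wells and 100% = carbachol wells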
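Material: TRPML3-YFP stable HEK293 cells | Dosing: One concentration, 3 µM nominal, 0.3% DMSO | Timing: 125 s total fluorescence read per well | Technique: Fluo-8 calcium dye fluorescence, ex 470-495, em 515-575 nm | Measure: Percent activation from peak-to-basal fluorescence ratio, scaled between DMSO and carbachol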
* hit, by the source's call; . = no result shown.

SMILES	V1R ag counter	zfTRPN1 agonist	OXTR agonist	OXTR potentiate	TRPML3 agonist
N=c1oc2c3c4c(cc2cc1C(=O)Nc1ccccc1)CCCN4CCC3	59.6*	2.6	112.0*	-21.1	1.4
COC(=O)C1=C(C)N(Cc2ccccc2)C(=NCC(C)C)N[C@H]1c1cccc(F)c1	22.9*	.	30.7*	-11.4	.
CC(=O)Nc1ccc(OCC(O)Cn2c3ccccc3c3ccccc32)cc1 (stereo not drawn)	20.0	8.1	17.1	-15.8	2.6
CCCn1ncc(CN2CCN(Cc3ccc(C)o3)C(CCO)C2)c1C (stereo not drawn)	0.6	1.0	-0.1	1.4	1.5
CC(Oc1ccc(C(=O)c2ccccc2)cc1)C(=O)Nc1ccc(S(N)(=O)=O)cc1 (stereo not drawn)	22.3*	15.8	32.9*	-11.4	3.5
COc1ccc(/C=C2/CCc3ccccc3C2=O)cc1CN1CCOCC1	-0.4	0.0	-1.9	-9.2	-0.6
Cc1ccc(N=Nc2[nH]c3ccccc3c2O)cc1	22.4*	-0.1	32.3*	-9.0	0.7
CC(C)CN1C(=O)/C(=C/c2c(N3CCc4ccccc4C3)nc3ccccn3c2=O)SC1=S	.	7.4	.	.	2.2
Cc1ccc(CNC(=O)c2cccnc2Sc2cccc(Cl)c2)cc1	16.1	9.7	18.8	-17.3	2.5
COc1ccc(CN(C2CCCCC2C)S(=O)(=O)c2ccc(S(=O)(=O)N(C)C)cc2)cc1OC (stereo not drawn)	1.1	39.0*	1.7	-8.8	144.7*
COC(=O)C1(c2ccccc2)NC(c2cccs2)C2C(=O)N(c3ccccc3)C(=O)C21 (stereo not drawn)	20.9*	-1.7	23.2*	-19.4	-0.1
COC(=O)C1=C(C)N(C2CCCCC2)C(=O)/C1=C\c1cccs1	-0.8	-1.5	-3.1	-10.1	0.1
O=C(Nc1ccc(Br)cc1)c1cnc[nH]1	1.3	.	2.1	-6.3	.
NC(=O)CC(NC(=O)Cc1cccc2ccccc12)c1ccc(N2CCc3ccccc3C2)c([N+](=O)[O-])c1 (stereo not drawn)	1.2	.	0.5	-4.2	.
O=C(Nc1ccc(NC(=O)c2ccc(Cl)c(S(=O)(=O)N3CCOCC3)c2)cc1)c1ccccc1	0.9	.	0.6	-5.2	.
CC(=O)n1cc(N(C(=O)CCl)c2ccc([N+](=O)[O-])cc2)c2ccccc21	5.1	3.8	9.9	-4.2	2.1
O=C(NNC(=S)NC(=O)c1ccc(Br)cc1)c1cccc([N+](=O)[O-])c1	63.7*	.	31.4*	-24.9	.
O=C(O)c1ccc(-c2ccc(/C=N/Nc3ccc([N+](=O)[O-])cc3)o2)cc1	64.7*	38.7*	50.8*	-33.2	23.7*
COc1ccccc1-c1nc(C#N)c(N2CCN(C(c3ccccc3)c3ccccc3)CC2)o1	0.3	1.2	0.6	-8.7	0.2
CCCCCC(=O)NNC(=O)c1c(O)c2ccccc2n(CC)c1=O	0.5	2.0	-0.7	-6.4	1.4
C=CCOc1ccc(CN(C)c2ccc(S(=O)(=O)N3CCN(C)CC3)cc2[N+](=O)[O-])cc1	12.0	.	12.2	-10.6	.
O=C(Nn1cnc2ccccc2c1=O)c1ccc(Cl)c([N+](=O)[O-])c1	0.0	.	-1.2	-7.8	.
O=C(NCc1cccc(F)c1)c1cccc2c1C(=O)c1ccc(N3CCC(Cc4ccccc4)CC3)cc1S2(=O)=O	17.0	.	10.6	-10.8	.
Cc1cccc(C(=O)NNC(=S)NC(=O)c2ccccc2)c1	107.7*	.	82.9*	-21.9	.
CC1=C(C(=O)OCc2ccccc2)C(c2cccc([N+](=O)[O-])c2)NC(=O)N1C (stereo not drawn)	4.0	.	0.6	-6.0	.
SMILES	V1R ag counter	zfTRPN1 agonist	OXTR agonist	OXTR potentiate	TRPML3 agonist
Cc1cccc(C(=O)NNC(=S)NC(=O)c2cccs2)c1	63.1*	.	64.9*	-18.7	.
CCN1/C(=C/c2ccc3cccc(C)c3[n+]2CC)Sc2ccccc21	11.4	31.6*	17.7	-10.6	17.7*
COc1cc(/C=C2\SC(=S)N(Nc3ccccc3)C2=O)ccc1O	24.4*	24.6*	57.6*	-22.0	14.0*
Cn1cc(C2=C(c3ccc(Cl)cc3Cl)C(=O)NC2=O)c2ccccc21	31.3*	.	29.0*	-11.5	.
C#CCN1C(=O)S/C(=C/C=C/c2ccc(N(C)C)cc2)C1=O	23.6*	10.0	35.3*	-11.6	4.1
O=C(O)c1cccc(-c2ccc(/C=N/Nc3ccc([N+](=O)[O-])cc3)o2)c1	33.5*	23.7*	26.4*	-9.3	10.9
COC(=O)c1cc(Cn2nc(C(=O)O)c3ccccc3c2=O)oc1C	6.1	.	0.9	-13.1	.
COc1cc(/C=N/N2C(=O)CSC2=S)cc(Br)c1O	.	40.7*	.	.	24.2*
Cc1[nH]c2ccccc2c1C(=O)CSc1ccc(Cl)cc1	1.0	0.2	-1.0	-21.7	0.6
C#CCOCCOCCOCCNc1nc(N2CCN(C(=O)[C@H](CCC(=O)O)n3cc([C@@H](N)CC(N)=O)nn3)CC2)nc(N2CCN(C(=O)[C@H](CCC(=O)O)n3cc([C@@H](N)CC(N)=O)nn3)CC2)n1	6.5	.	2.0	3.0	.
CCN(C(=O)Cn1c(=O)oc2ccccc21)c1ccc(C)c(C)c1	-1.1	.	-1.0	-7.2	.
CN(C)c1ccc(/C=C/c2nc3ccccc3c(=O)n2-c2ccc(C(=O)O)cc2)cc1	82.4*	.	77.3*	-26.5	.
CC(=O)N1CCc2cc(S(=O)(=O)Nc3cccc(C(F)(F)F)c3)ccc21	8.8	3.2	13.2	-19.1	1.6
CC(C)(C)S(=O)(=O)/C(C#N)=N/Nc1ccc(Cl)cc1	11.3	21.0*	15.4	-13.2	11.5
O=C(CCc1ccccc1)NNC(=S)NC(=O)c1ccccc1	0.8	-0.9	2.8	-6.4	0.8
CCN1/C(=C/c2ccc3cc(C)cc(C)c3[n+]2CC)Sc2cc(C)ccc21	.	50.2*	.	.	14.9*
C=C(C)c1nc(N)nc(N)n1	1.1	2.2	0.1	-5.0	0.6
Cc1ccccc1N1C(=O)c2cccc3c(N(C)CCO)ccc(c23)C1=O	23.6*	25.8*	24.9*	-15.2	17.9*
CCOC(=O)c1c(C)oc2ccc(O)c(CN(C)C)c12	1.0	0.5	0.5	-2.6	0.6
CCOc1cc(/C=C2\SC(=S)N(NS(=O)(=O)c3ccccc3)C2=O)ccc1O	11.9	.	8.4	-19.3	.
Cc1c(-c2ccc(O)cc2)nc2nc(-c3ccccc3)c(-c3ccccc3)nn12	279.5*	-0.3	144.3*	-12.9	-0.7
Cc1ccc(S(=O)(=O)N2CCC(=O)N(C(COCc3ccc(Cl)cc3)C(C)C)CC2)cc1 (stereo not drawn)	1.3	-1.3	-2.1	-9.3	14.0*
C[C@H]1CN([C@@H](C)CO)C(=O)Cc2cc(NC(=O)C3CC3)ccc2O[C@H]1CN(C)Cc1ccc(C(=O)O)cc1	1.5	.	1.4	3.9	.
CCOc1ccc(C(C(=O)NC2CCCC2)N(Cc2ccccc2)C(=O)c2nsc(Cl)c2Cl)cc1 (stereo not drawn)	2.4	0.2	-0.6	-7.0	0.9
OCC[C@@H]1C[C@H](O)[C@@H](O)[C@]2(CCc3ccccc3CO2)O1	0.2	.	-0.8	-1.4	.
CCOc1ccc(S(=O)(=O)N(C)C2CCCCC2)cc1	-1.3	.	-0.5	-14.1	.
N#Cc1ccc(-c2nc3ccc(Br)cc3c(=O)n2O)cc1	1.1	.	1.3	-0.6	.
CN1CCN(c2ccc(-c3ccnn3C(=O)Nc3cccc(C(F)(F)F)c3)cc2)CC1	6.5	3.7	2.0	-10.2	2.1
